Results: ChEMBL document CHEMBL1128331, “New antianginal nitro esters with reduced hypotensive activity. Synthesis and pharmacological evaluation of 3-[(nitrooxy)alkyl]-2H-1,3-benzoxazin-4(3H)-ones” (J Med Chem, 1995)

Key:
[1] = Partition coefficient (logP); assay type: physicochemical; conditions: octanol/water
Oryctolagus cuniculus [2] = species on record: Oryctolagus cuniculus; experiment: Vasorelaxation activity in the isolated endothelium-denuded rabbit aorta; assay type: functional
In short: (§1)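 Endothelium-denuded rabbit aortic strips, precontracted to a stable plateau, then given increasing concentrations cumulatively in the organ chamber; IC50 calculated from the concentration-response curves.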

Rattus norvegicus [3] = experiment: Concentration required to reduce mean arterial blood pressure in rat after intravenous administration.; assay type: functional; conditions: Artery
In short: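 Male Sprague-Dawley rats (350-400 g), urethane 1.25 g/kg ip, tracheal cannula. Carotid catheter records mean arterial pressure continuously; heart rate taken from the pressure wave. Dosing through femoral vein, 1 mL/kg over 20 s. Change expressed as percent of basal; ED20 (dose giving 20% MABP fall) taken from the dose-response curve.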

Rattus norvegicus [4] = species on record: Rattus norvegicus; experiment: Inhibition of vasopressin-induced ECG changes in rat; assay type: functional
In short: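 Urethane-anesthetized (1.25 g/kg ip) male Sprague-Dawley rats, lead II ECG. Arg8-vasopressin 1 IU/kg iv (1 mL/kg over 20 s) given 10 min after iv drug or vehicle (GTN 1 min before). T-wave rise measured in mV. 8 rats per dose; percent inhibition against mean control; ED50 from dose-effect regression line.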

Rattus norvegicus [5] = species on record: Rattus norvegicus; experiment: Selectivity index as the ratio of doses requires to induce a reduction in MABP and that required to prevent ECG changes.; assay type: functional
In short: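 Ratio of the iv ED20 for a 20% fall in mean arterial pressure to the iv ED50 for preventing ECG changes, both measured in urethane-anesthetized rats.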

Oryctolagus cuniculus [6] = species on record: Oryctolagus cuniculus; experiment: Compound was tested for vasorelaxation activity in the isolated endothelium-denuded rabbit aorta; assay type: functional; in short: as §1
Rattus norvegicus [7] = experiment: Inhibition of methacholine-induced ECG changes in the anesthetized rat after intravenous administration.; assay type: functional
In short: (§2)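 Urethane-anesthetized male Sprague-Dawley rats, lead II ECG. Methacholine 8.0 µg in 0.02 mL over 1 s delivered into coronary arteries via a tube passed through the right carotid artery into the coronary ostia; S-T elevation measured in mV. Injection repeated at intervals after a single iv or oral dose. Five rats per dose; percent inhibition over basal; ED50.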

Rattus norvegicus [8] = experiment: Inhibition of methacholine-induced ECG changes in the anesthetized rat after oral administration.; assay type: functional; in short: as §2

SMILES | logP [1] | IC50 (Oryctolagus cuniculus [2]) | IC50 (Oryctolagus cuniculus [6]) | ED20 (Rattus norvegicus [3]) | ED50 (Rattus norvegicus [4]) | Selectivity index (Rattus norvegicus [5]) | ED50 (Rattus norvegicus [7]) | ED50 (Rattus norvegicus [8])
O=C1c2cc([N+](=O)[O-])ccc2OCN1CCO[N+](=O)[O-] | 1.57 | 21 nM | – | 0.076 mg/kg | 64 µg/kg | 1.2 | – | –
CN(C)/C=N/c1ccc2c(c1)C(=O)N(CCO[N+](=O)[O-])CO2 | – | 640 nM | – | 1.27 mg/kg | – | 131 | 0.0171 mg/kg | > 0.3 mg/kg
O=C1c2ccccc2OCN1CCCCCO[N+](=O)[O-] | – | 98 nM | – | 0.73 mg/kg | – | 13 | – | –
O=C1c2ccccc2OCN1CCCO[N+](=O)[O-] | – | 77 nM | – | – | – | – | 0.001 mg/kg | –
Cc1cccc2c1OCN(CCO[N+](=O)[O-])C2=O | – | 360 nM | – | 0.88 mg/kg | 58.2 µg/kg | 15 | – | –
O=C1c2cc(Cl)ccc2OCN1CCO[N+](=O)[O-] | 2.56 | 37 nM | – | 0.088 mg/kg | 107 µg/kg | 0.87 | – | –
Cc1cccc2c1C(=O)N(CCO[N+](=O)[O-])CO2 | – | 125 nM | – | 0.3 mg/kg | 4.6 µg/kg | 65 | > 0.01 mg/kg | –
N#Cc1ccc2c(c1)C(=O)N(CCO[N+](=O)[O-])CO2 | 1.28 | 71 nM | – | > 0.3 mg/kg | – | 26 | – | –
COc1ccc2c(c1)C(=O)N(CCO[N+](=O)[O-])CO2 | 1.83 | 230 nM | – | > 1 mg/kg | 5.1 µg/kg | 421 | 0.013 mg/kg | 0.1 mg/kg
O=C(NCCO[N+](=O)[O-])c1cccnc1 [NICORANDIL] | – | – | – | 0.16 mg/kg | 940 µg/kg | – | 0.047 mg/kg | 3 mg/kg
O=[N+]([O-])OCC(CO[N+](=O)[O-])O[N+](=O)[O-] [NITROGLYCERIN] | – | 16 nM | – | 0.0054 mg/kg | 545 µg/kg | 0.01 | 0.036 mg/kg | –
O=C1c2ccccc2OCN1CCO[N+](=O)[O-] [SINITRODIL] | 1.85 | 94 nM | – | 0.19 mg/kg | 2.1 µg/kg | 90 | – | 0.118 mg/kg

Further lines, with some results ahead:

logP [1] | IC50 (Oryctolagus cuniculus [2]) | IC50 (Oryctolagus cuniculus [6]) | SMILES | ED20 (Rattus norvegicus [3]) | ED50 (Rattus norvegicus [4]) | Selectivity index (Rattus norvegicus [5]) | ED50 (Rattus norvegicus [7]) | ED50 (Rattus norvegicus [8])
2.73 | – | 220 nM | O=C1c2ccc(C(F)(F)F)cc2OCN1CCO[N+](=O)[O-] | > 0.3 mg/kg | 1.5 µg/kg | 200 | 0.082 mg/kg | > 0.3 mg/kg
2.56 | 70 nM | – | O=C1c2ccc(Cl)cc2OCN1CCO[N+](=O)[O-] | 0.79 mg/kg | – | 72 | – | –
2.41 | 110 nM | – | Cc1ccc2c(c1)OCN(CCO[N+](=O)[O-])C2=O | 0.22 mg/kg | – | 17.5 | – | –
2.41 | 35 nM | – | Cc1ccc2c(c1)C(=O)N(CCO[N+](=O)[O-])CO2 | 0.037 mg/kg | 6 µg/kg | 8.6 | 0.00041 mg/kg | 0.142 mg/kg
1.83 | 47 nM | – | COc1ccc2c(c1)OCN(CCO[N+](=O)[O-])C2=O | 0.29 mg/kg | 2 µg/kg | 147 | > 0.01 mg/kg | > 0.3 mg/kg
